pEC50, pIC50: −log10 of the molar value. Activity calls are given as the source filed them. The rule behind the calls is not given here.
Tests used:
[1] = target: T1, Muscarinic acetylcholine receptor M1 (Homo sapiens) (UniProt P11229); test: Intrinsic activity at human muscarinic acetylcholine receptor M1 expressed in CHO cells assessed as calcium mobilization by FLIPR assay relative to acetylcholine; format: functional, cell-based
T1 sequence (whole entry): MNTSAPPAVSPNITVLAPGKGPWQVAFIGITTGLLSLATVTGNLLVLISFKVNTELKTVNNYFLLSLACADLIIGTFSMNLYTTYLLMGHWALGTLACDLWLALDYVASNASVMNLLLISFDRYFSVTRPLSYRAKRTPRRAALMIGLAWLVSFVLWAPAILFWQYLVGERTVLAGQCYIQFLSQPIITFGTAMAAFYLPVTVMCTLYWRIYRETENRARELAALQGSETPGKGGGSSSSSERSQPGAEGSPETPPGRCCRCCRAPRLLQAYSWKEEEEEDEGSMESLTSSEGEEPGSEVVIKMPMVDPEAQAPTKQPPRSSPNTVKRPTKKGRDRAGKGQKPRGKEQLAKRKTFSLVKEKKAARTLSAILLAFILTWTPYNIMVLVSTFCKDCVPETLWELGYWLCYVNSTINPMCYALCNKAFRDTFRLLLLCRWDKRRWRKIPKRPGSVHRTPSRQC

[2] = target: T2, Muscarinic acetylcholine receptor M4 (Homo sapiens) (UniProt P08173); test: Intrinsic activity at human muscarinic acetylcholine receptor M4 expressed in CHO cells assessed as calcium mobilization by FLIPR assay relative to acetylcholine; format: functional, cell-based
T2 sequence (whole entry): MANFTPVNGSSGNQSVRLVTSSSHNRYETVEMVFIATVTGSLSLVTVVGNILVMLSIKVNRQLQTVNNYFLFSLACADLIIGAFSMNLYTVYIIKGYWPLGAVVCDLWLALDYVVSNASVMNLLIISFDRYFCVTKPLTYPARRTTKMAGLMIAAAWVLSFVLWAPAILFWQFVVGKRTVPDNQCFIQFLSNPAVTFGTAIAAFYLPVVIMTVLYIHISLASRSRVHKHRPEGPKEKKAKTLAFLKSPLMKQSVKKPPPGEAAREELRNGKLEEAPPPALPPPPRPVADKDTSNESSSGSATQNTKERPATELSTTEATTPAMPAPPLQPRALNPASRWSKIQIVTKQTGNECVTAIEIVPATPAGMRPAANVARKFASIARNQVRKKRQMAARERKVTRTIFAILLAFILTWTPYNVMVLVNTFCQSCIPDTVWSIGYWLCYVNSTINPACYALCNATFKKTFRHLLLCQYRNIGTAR

[3] = target: T1, Muscarinic acetylcholine receptor M1 (Homo sapiens); test: Agonist activity at human muscarinic acetylcholine receptor M1 expressed in CHO cells assessed as calcium mobilization at 0.3 uM by FLIPR assay relative to acetylcholine; format: functional, cell-based
[4] = target: T2, Muscarinic acetylcholine receptor M4 (Homo sapiens); test: Agonist activity at human muscarinic acetylcholine receptor M4 expressed in CHO cells assessed as calcium mobilization at 0.3 uM by FLIPR assay relative to acetylcholine; format: functional, cell-based
[5] = target: T3, Muscarinic acetylcholine receptor M1 (Homo sapiens, UniProt P11229); test: Agonist activity at human muscarinic acetylcholine receptor M1 expressed in CHO cells assessed as calcium mobilization by FLIPR assay; format: functional, cell-based
T3 sequence (P11229 whole entry): T1 sequence (whole entry)

[6] = target: Voltage-gated inwardly rectifying potassium channel KCNH2 (Homo sapiens, UniProt Q12809); test: Inhibition of human ERG tail current after 5 mins by patch-clamp method
[7] = target: T4, Muscarinic acetylcholine receptor M2 (Homo sapiens) (UniProt P08172); test: Agonist activity at human muscarinic acetylcholine receptor M2 expressed in CHO cells assessed as calcium mobilization at 0.3 uM by FLIPR assay relative to acetylcholine; format: functional, cell-based
T4 sequence (whole entry): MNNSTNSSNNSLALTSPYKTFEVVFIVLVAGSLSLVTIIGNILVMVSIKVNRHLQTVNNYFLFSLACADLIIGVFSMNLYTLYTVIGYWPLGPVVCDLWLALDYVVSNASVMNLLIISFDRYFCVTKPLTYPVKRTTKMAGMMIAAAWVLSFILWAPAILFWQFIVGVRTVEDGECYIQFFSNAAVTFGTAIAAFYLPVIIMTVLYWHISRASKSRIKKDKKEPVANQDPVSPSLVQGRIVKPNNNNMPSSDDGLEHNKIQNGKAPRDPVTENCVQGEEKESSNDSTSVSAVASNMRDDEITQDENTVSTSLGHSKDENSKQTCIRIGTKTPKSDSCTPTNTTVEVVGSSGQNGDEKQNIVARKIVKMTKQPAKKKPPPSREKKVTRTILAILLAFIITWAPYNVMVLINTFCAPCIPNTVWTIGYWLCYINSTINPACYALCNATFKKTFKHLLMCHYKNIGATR

[8] = target: T5, Muscarinic acetylcholine receptor M4 (Homo sapiens, UniProt P08173); test: Agonist activity at human muscarinic acetylcholine receptor M4 expressed in CHO cells assessed as calcium mobilization by FLIPR assay; format: functional, cell-based
T5 sequence (P08173 whole entry): T2 sequence (whole entry)

[9] = target: T6, Muscarinic acetylcholine receptor M5 (Homo sapiens) (UniProt P08912); test: Agonist activity at human muscarinic acetylcholine receptor M5 expressed in CHO cells assessed as calcium mobilization at 10 uM by FLIPR assay relative to acetylcholine; format: functional, cell-based
T6 sequence (whole entry): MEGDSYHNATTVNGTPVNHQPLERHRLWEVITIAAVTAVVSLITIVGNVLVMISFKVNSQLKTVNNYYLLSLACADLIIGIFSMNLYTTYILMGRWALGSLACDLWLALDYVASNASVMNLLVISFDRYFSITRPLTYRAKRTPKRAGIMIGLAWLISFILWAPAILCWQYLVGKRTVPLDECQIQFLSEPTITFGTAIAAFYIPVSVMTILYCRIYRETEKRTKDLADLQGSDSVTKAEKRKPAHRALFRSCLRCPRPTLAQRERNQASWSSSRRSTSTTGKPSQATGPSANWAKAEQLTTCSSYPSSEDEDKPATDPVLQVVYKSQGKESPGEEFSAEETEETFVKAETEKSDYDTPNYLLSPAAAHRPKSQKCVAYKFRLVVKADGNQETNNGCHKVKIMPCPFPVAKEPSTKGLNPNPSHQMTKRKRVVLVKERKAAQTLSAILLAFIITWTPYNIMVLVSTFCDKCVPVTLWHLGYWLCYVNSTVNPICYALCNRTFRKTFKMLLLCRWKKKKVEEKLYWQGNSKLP

[10] = target: Muscarinic acetylcholine receptor M3 (Homo sapiens) (UniProt P20309); test: Agonist activity at human muscarinic acetylcholine receptor M3 expressed in CHO cells assessed as calcium mobilization at 0.3 uM by FLIPR assay relative to acetylcholine; format: functional, cell-based
[11] = Ratio of drug level in brain to plasma in rat; format: ADME; settings: brain and plasma, read-out: BPR
[12] = target: T1, Muscarinic acetylcholine receptor M1 (Homo sapiens); test: Competitive antagonist activity at human muscarinic acetylcholine receptor M1 expressed in CHO cells assessed as inhibition of ACh-induced calcium mobilization; format: functional, cell-based
P-gp = test: Activity of p-gp (unknown origin) assessed as efflux ratio; format: ADME; settings: human, not told
[13] = target: Histamine H1 receptor (Homo sapiens) (UniProt P35367); test: Binding affinity to human histamine H1 receptor at 3 uM by radioligand displacement assay relative to control
[14] = Oral bioavailability in rat at 1 mg/kg; format: ADME, organism-based; settings: in vivo
[15] = target: D(2) dopamine receptor (Homo sapiens) (UniProt P14416); test: Binding affinity to human dopamine D2 receptor at 3 uM by radioligand displacement assay relative to control
Rattus norvegicus = test: Antipsychotic activity in po dosed Sprague-Dawley rat assessed as reversal of methamphetamine-induced hyperlocomotion administered 60 mins prior to methamphetamine challenge measured for 10 to 80 mins post methamphetamine challenge; format: functional, organism-based
In short: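 Rats were dosed orally with test compound (1–10 mg/kg) or vehicle 60 min before methamphetamine (0.1 mg/kg, ip). Locomotor activity was recorded for 80 min starting 10 min after the methamphetamine injection. Values are mean ± SEM, n = 6.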

[16] = target: T7, Alpha-1D adrenergic receptor (Homo sapiens) (UniProt P25100); test: Binding affinity to human adrenaline alpha-1D receptor at 3 uM by radioligand displacement assay relative to control
T7 sequence (whole entry): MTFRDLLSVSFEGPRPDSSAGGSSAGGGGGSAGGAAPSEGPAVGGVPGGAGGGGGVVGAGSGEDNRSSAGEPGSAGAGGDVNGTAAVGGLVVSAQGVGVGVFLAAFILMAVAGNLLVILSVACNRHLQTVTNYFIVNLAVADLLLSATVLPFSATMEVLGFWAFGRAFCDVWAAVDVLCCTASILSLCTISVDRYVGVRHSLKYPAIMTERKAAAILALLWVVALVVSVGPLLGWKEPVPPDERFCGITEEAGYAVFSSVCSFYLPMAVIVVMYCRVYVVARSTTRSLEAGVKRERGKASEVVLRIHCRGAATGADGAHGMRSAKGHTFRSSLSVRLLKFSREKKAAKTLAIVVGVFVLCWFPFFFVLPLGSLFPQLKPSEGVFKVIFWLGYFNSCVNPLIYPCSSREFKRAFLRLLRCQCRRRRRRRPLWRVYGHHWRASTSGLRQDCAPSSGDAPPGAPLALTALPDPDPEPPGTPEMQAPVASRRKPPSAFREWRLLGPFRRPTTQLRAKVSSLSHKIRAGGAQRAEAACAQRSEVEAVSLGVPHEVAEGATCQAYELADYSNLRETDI

Voltage-gated inwardly rectifying potassium channel KCNH2, sequence (Q12809 whole entry): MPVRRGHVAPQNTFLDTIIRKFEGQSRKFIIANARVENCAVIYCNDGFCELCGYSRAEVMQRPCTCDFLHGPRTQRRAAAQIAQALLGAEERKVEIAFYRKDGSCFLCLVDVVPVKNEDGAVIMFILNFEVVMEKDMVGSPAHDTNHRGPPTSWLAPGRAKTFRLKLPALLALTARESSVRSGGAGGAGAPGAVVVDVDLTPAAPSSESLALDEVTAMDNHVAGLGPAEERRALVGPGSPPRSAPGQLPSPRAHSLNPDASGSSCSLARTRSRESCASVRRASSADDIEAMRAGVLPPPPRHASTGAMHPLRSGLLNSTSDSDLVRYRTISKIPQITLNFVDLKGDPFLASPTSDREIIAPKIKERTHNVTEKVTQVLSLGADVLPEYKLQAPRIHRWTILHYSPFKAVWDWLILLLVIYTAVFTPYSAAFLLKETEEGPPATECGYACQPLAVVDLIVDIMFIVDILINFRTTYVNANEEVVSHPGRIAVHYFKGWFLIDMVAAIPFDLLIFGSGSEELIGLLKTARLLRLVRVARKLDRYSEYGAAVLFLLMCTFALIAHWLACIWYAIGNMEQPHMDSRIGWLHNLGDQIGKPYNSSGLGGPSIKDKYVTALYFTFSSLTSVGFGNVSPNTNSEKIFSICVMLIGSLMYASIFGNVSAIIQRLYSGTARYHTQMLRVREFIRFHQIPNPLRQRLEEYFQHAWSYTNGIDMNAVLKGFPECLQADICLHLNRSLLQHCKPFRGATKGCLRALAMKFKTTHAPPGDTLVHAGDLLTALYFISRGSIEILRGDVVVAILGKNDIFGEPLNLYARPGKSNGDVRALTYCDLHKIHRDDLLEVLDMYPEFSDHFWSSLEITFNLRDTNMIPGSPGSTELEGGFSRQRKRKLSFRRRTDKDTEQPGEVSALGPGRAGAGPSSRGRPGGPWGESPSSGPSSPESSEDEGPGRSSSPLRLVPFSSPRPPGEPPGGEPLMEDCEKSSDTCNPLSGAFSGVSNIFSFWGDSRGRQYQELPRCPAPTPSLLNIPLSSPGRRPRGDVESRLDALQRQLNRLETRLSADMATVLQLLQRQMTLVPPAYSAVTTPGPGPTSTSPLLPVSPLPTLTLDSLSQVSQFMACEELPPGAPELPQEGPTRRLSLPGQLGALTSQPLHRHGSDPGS
Muscarinic acetylcholine receptor M3 (Homo sapiens), sequence (P20309 whole entry, looked up): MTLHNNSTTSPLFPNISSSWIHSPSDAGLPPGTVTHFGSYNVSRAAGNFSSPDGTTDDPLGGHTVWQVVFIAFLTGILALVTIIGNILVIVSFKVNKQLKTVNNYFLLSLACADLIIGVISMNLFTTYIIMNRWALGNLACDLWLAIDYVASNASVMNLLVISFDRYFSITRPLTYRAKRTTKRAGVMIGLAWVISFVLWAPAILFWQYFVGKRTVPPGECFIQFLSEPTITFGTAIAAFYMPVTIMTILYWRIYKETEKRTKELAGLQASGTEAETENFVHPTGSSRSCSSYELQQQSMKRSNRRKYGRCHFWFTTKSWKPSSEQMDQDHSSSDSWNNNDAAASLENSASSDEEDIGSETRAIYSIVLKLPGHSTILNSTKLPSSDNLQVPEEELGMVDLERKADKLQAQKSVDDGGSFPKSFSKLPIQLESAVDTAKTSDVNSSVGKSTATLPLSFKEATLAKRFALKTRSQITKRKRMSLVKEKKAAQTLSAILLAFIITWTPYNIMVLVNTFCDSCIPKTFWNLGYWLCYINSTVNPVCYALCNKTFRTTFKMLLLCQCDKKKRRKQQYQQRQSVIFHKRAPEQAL
D(2) dopamine receptor (Homo sapiens), sequence (P14416 whole entry): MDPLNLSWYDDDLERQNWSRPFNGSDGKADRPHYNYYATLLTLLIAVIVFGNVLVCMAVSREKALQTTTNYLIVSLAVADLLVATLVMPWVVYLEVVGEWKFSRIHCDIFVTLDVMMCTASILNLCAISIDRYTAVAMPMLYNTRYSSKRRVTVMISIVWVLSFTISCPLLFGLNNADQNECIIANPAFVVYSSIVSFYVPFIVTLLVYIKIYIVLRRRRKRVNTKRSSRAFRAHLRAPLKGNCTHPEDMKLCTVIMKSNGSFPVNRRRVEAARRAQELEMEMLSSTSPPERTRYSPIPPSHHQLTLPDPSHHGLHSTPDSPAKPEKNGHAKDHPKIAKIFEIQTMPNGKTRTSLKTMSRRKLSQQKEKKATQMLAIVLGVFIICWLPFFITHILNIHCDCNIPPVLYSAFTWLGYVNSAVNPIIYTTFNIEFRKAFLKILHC
Histamine H1 receptor (Homo sapiens), sequence (P35367 whole entry): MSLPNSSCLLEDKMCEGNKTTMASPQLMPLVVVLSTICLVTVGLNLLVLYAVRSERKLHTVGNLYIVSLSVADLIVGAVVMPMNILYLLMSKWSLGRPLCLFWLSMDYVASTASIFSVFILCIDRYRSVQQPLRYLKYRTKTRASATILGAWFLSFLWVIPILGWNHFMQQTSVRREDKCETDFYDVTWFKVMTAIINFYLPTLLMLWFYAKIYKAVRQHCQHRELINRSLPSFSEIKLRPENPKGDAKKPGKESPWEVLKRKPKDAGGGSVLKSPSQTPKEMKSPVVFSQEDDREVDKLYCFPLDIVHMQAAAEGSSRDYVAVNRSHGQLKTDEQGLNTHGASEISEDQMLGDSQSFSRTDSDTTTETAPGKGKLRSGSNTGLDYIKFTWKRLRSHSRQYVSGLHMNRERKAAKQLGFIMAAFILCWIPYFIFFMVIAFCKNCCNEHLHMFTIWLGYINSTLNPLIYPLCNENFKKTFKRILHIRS

Emax [4]	Structure (SMILES)	Intrinsic activity [2]	Emax [3]	pIC50 [6]	Emax [7]	pEC50 [8]	Emax [9]	Emax [10]	also measured
3%	CC(C)OC(=O)N1CCC(C)(CN2CCC3(CC2)CN(S(C)(=O)=O)c2ncccc23)CC1	–	–	5.56	–	–	–	–	–
52%	COC(=O)N1CCC(C)(CN2CCC3(CC2)CN(S(C)(=O)=O)c2ncccc23)CC1	–	3%	–	2%	–	–	1%	–
2%	CC1(CN2CCC3(CC2)CN(S(C)(=O)=O)c2ncccc23)CCN(C(=O)OC(C)(C)C)CC1	–	–	–	–	–	–	–	–
4%	CCOC(=O)N1[C@@H]2CC[C@H]1C[C@H](CN1CCC3(CC1)CN(S(C)(=O)=O)c1ncccc13)C2	–	–	–	–	–	–	–	–

Structure (SMILES)	Emax [4]	Intrinsic activity [2]	Emax [3]	pIC50 [6]	Emax [7]	pEC50 [8]	Emax [9]	Emax [10]	also measured
CCOC(=O)N1CCC(CN2CCC3(CC2)CN(S(C)(=O)=O)c2ncccc23)CC1	88%	83%	20%	5.72	12%	7.03	3%	7%	Intrinsic activity [1]: 59%; pEC50 [5]: 6.45
CCOC(=O)N1CCC(C)(CN2CCC3(CC2)CN(S(C)(=O)=O)c2ncccc23)CC1	94%	81%	5%	5.44	3%	7.89	3%	4%	Kp [11]: 0.9; inhibition [12]: Active; efflux ratio (P-gp): 0.9; inhibition [13]: 27%; bioavailability [14]: 49%; inhibition [15]: 0%; Activity (Rattus norvegicus): Dose-dependent effect; inhibition [16]: 0%

From ChEMBL document CHEMBL3286277, “Discovery of N-sulfonyl-7-azaindoline derivatives as potent, orally available and selective M(4) muscarinic acetylcholine receptor agonists” (Bioorg Med Chem Lett, 2014)
